An excerpt weighted towards active compounds, which were near 1.9% of everything screened.
ASAP1 GAP inh: ASAP1 ArfGAP inhibition. Q9ULH1. ASAP1-stimulated ARF1 GTP hydrolysis, GDP FP detection. inhibition, % at 16.5 µM. hit rate 0.19% among 360,000. AID 624377; in the data active means inhibition above about 25%;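 further: 0% = vehicle with enzyme and substrate and 100% = no enzyme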
PLC-gamma1 inh: blocks human PLC-gamma1 enzyme activity | P19174 | purified PLC-gamma1, fluorogenic substrate, fluorescence | inhibition, % at 12.2 µM | hit rate 0.84% among 370,000; in the data active means inhibition above about 9.5%
PLC-beta3 inh: inhibitors of human phospholipase C beta3. Purified PLC-beta3, fluorogenic substrate, fluorescence. inhibition, % at 12.2 µM. hit rate 0.18% among 370,000;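 further: 0% = median of compound wells on plate and 100% = full blocker control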
ARFGAP1 inhibitor: rat ARFGAP1 inhibition; Q62848; inhibition, % at 16.5 µM; hit rate 0.26% among 360,000; Arfgap1-stimulated ARF1 GTP hydrolysis, GDP FP detection;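 active means inhibition above a per-plate limit, mean inhibition of low control wells plus 3 SD, cut at about 25% in these data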;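 further: 0% = DMSO wells with enzyme and 100% = wells lacking Arfgap1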
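Replicates: Single well per compound | Assay system: Truncated rat Arfgap1 GAP domain | Control set: No-Arfgap1 wells (100%) versus DMSO full-reaction wells (0%) | Times: Enzyme reaction 120 min at 25 °C after 20 min preincubation | Reagent: Human ARF1(Δ1-17)-GTP substrate | Measured by: Tracer-displacement fluorescence polarization with EDTA stop, 620/688 nm | Measure: Percent inhibition of Arfgap1-stimulated GTP hydrolysis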
sPLA2-III inh: Inhibits HGIII-sPLA2 liposome hydrolysis, primary screen; Q9NZ20; QFRET BODIPY PC-A2 liposome hydrolysis, fluorescence; inhibition, % at 12.2 µM; hit rate 0.56% among 370,000; AID 743126;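 active means inhibition above mean plus 3 SD of compounds lying within the high and low control bounds, cut at about 19% in these data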;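 further: 0% = median of test compound wells and 100% = no enzyme DMSO wells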
PLCg1 ctr: counter-screen for PLC-beta3 inhibitors: inhibitors of human PLC-gamma1; shares compounds with PLC-gamma1 inh; purified PLC-gamma1, fluorogenic substrate, fluorescence; inhibition, % at 12.3 µM; hit rate 3.1% among 3,300; AID 743258; in the data active means inhibition above about 9.5%
PLCb3 confirm: human PLC-beta3 inhibition, confirmation; inhibition, % at 12.3 µM; purified PLC-beta3, fluorogenic substrate fluorescence; hit rate 1% among 3,300; shares compounds with PLC-gamma1 inh
* hit, by the source's call. Unless noted, no stated cut-off is given here; in the data, active means inhibition above about 11%; inactive means the rest.

How did O=C(CSc1nnc(-c2ccccc2)n1-c1ccc(Cl)cc1)Nc1ccccc1-c1ccccc1 do in these assays?
PLC-gamma1 inh: 9.2; PLC-beta3 inh: 3.1; sPLA2-III inh: 8.3

How did CCCc1cc2c(=O)c(-c3cscn3)c(C(=O)OCC)oc2cc1O do in these assays?
ASAP1 GAP inh: -0.5; PLC-gamma1 inh: -19.4; PLC-beta3 inh: -16.5; ARFGAP1 inhibitor: 11.1; sPLA2-III inh: 3.7

What do the screens show for `COc1ccc(-c2cc(-c3nnc(SCC(=O)Nc4ccccc4-c4ccccc4)n3N)[nH]n2)cc1`?
PLC-gamma1 inh: -2.9; PLC-beta3 inh: -2.0; sPLA2-III inh: -36.4

What do the screens show for `COCCCNc1nc(N)c([N+](=O)[O-])c(NCc2ccccc2)n1`?
ASAP1 GAP inh: 7.3; PLC-gamma1 inh: 10.2*; PLC-beta3 inh: 1.2; ARFGAP1 inhibitor: 13.6; sPLA2-III inh: 11.6; PLCg1 ctr: 5.4; PLCb3 confirm: -0.7

What do the screens show for `Cn1cccc1C(=O)OCC(=O)Nc1cccc(S(=O)(=O)N2CCOCC2)c1`?
ASAP1 GAP inh: -0.2; PLC-gamma1 inh: 11.1*; PLC-beta3 inh: 0.4; ARFGAP1 inhibitor: -9.9; sPLA2-III inh: -8.8; PLCg1 ctr: -4.5; PLCb3 confirm: -1.4

How did Cc1ccc(NC(=S)NNC(=O)CSc2nnc(SCc3cccc4ccccc34)s2)cc1 do in these assays?
PLC-gamma1 inh: -1.7; PLC-beta3 inh: -5.2; sPLA2-III inh: -6.0

What do the screens show for `COC(=O)C(NC(=O)c1ccccc1C)(Nc1ncc(S(=O)(=O)c2ccc([N+](=O)[O-])cc2)s1)C(F)(F)F` (stereo not given)?
ASAP1 GAP inh: 11.5; PLC-gamma1 inh: 12.1*; PLC-beta3 inh: 8.6; ARFGAP1 inhibitor: 7.4; sPLA2-III inh: -42.1; PLCg1 ctr: -0.5; PLCb3 confirm: -0.3

How did Cc1nc(C(F)(F)F)ccc1C(=O)N1CCCCCC1(C)C(=O)NCC(C)C (stereo not given) do in these assays?
ASAP1 GAP inh: 14.7; PLC-gamma1 inh: 15.5*; PLC-beta3 inh: 6.8; ARFGAP1 inhibitor: -4.9; sPLA2-III inh: 0.3; PLCg1 ctr: -3.4; PLCb3 confirm: 2.8

What do the screens show for `CC(C)C[C@H](NC(=O)c1[nH]cnc1C(=O)N[C@H](C)c1ccccc1)C(=O)OCc1ccccc1`?
ASAP1 GAP inh: 15.6; PLC-gamma1 inh: 9.6*; PLC-beta3 inh: 6.3; ARFGAP1 inhibitor: 11.3; sPLA2-III inh: -9.8; PLCg1 ctr: -0.3; PLCb3 confirm: -0.2

What do the screens show for `CN1C(=O)SC(Nc2ccccc2)C1=O` (stereo not given)?
ASAP1 GAP inh: 2.9; PLC-gamma1 inh: 9.5*; PLC-beta3 inh: 7.7; ARFGAP1 inhibitor: -13.5; sPLA2-III inh: -3.7; PLCg1 ctr: -0.6; PLCb3 confirm: 1.9

Results for Cc1cc(NC(=O)c2ccco2)no1 ?
ASAP1 GAP inh: -16.0; PLC-gamma1 inh: 17.6*; PLC-beta3 inh: 4.5; ARFGAP1 inhibitor: -3.8; sPLA2-III inh: -1.9; PLCg1 ctr: -3.2; PLCb3 confirm: 0.8

How did CC(C)N1Cc2nnn(Cc3ccc(F)cc3)c2-c2cc(F)ccc2S1(=O)=O do in these assays?
PLC-gamma1 inh: 2.1; PLC-beta3 inh: 0.9; sPLA2-III inh: 10.9

How did O=C(Cc1ccccc1Cl)Nc1cccc(S(=O)(=O)N2CCOCC2)c1 do in these assays?
ASAP1 GAP inh: 1.0; PLC-gamma1 inh: 9.9*; PLC-beta3 inh: 2.1; ARFGAP1 inhibitor: -6.7; sPLA2-III inh: -9.6; PLCg1 ctr: -2.9; PLCb3 confirm: -3.0

Results for CC(=O)N1CCCc2cc(S(=O)(=O)N(C)Cc3ccccc3)ccc21 ?
ASAP1 GAP inh: 2.5; PLC-gamma1 inh: 9.8*; PLC-beta3 inh: 4.0; ARFGAP1 inhibitor: 10.8; sPLA2-III inh: 5.1; PLCg1 ctr: -2.9; PLCb3 confirm: 4.3

What do the screens show for `O=C(NC1CCCC1)C(c1cccnc1)N(C(=O)c1csnn1)c1ccc(F)cc1` (stereo not given)?
ASAP1 GAP inh: 8.2; PLC-gamma1 inh: 9.7*; PLC-beta3 inh: -5.1; ARFGAP1 inhibitor: 3.4; sPLA2-III inh: 15.1; PLCg1 ctr: -0.7; PLCb3 confirm: 5.0

Results for Cc1ccc(S(=O)(=O)N2CCCC2C(=O)N2CCc3ccccc3C2)cc1C (stereo not given) ?
PLC-gamma1 inh: -2.5; PLC-beta3 inh: -0.4; sPLA2-III inh: 2.6

How did Cn1c(SCc2ccccn2)nnc1-c1cnccn1 do in these assays?
ASAP1 GAP inh: 3.3; PLC-gamma1 inh: 2.8; PLC-beta3 inh: -2.0; ARFGAP1 inhibitor: -0.2; sPLA2-III inh: 0.1

Screening results from PubChem.
